Data taken from ChEMBL document CHEMBL4725448, “Substituted Azabicyclo[2.2.1]heptanes as Selective Orexin-1 Antagonists: Discovery of JNJ-54717793” (ACS Med Chem Lett, 2020).
≈ marks a conversion by molar mass, not a printed value.

How the values were obtained:
[1] = target: T1, Orexin/Hypocretin receptor type 1 (Homo sapiens, UniProt O43613); assay: Binding affinity to human […]
T1 sequence (O43613 whole entry): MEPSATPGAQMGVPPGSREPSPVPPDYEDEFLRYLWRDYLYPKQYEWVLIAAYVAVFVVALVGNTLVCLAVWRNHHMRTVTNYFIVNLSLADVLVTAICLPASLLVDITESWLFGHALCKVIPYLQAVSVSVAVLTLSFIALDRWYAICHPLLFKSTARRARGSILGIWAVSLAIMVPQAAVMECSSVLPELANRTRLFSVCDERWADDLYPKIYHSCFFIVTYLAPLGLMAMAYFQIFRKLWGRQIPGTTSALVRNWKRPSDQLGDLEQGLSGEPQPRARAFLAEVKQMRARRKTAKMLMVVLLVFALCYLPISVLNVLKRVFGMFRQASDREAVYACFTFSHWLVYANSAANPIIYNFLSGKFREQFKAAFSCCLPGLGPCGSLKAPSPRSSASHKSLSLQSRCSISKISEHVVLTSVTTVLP

[2] = Stability in rat liver microsomes assessed as extraction ratio; type: ADME, Microsome; conditions: read-out: ERH
In short: (§1)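 Metabolic stability in human or rat liver microsomes, expressed as extraction ratios.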

[3] = target: T2, Orexin receptor type 2 (Homo sapiens, UniProt O43614); assay: Binding affinity to human OX2R
T2 sequence (O43614 whole entry): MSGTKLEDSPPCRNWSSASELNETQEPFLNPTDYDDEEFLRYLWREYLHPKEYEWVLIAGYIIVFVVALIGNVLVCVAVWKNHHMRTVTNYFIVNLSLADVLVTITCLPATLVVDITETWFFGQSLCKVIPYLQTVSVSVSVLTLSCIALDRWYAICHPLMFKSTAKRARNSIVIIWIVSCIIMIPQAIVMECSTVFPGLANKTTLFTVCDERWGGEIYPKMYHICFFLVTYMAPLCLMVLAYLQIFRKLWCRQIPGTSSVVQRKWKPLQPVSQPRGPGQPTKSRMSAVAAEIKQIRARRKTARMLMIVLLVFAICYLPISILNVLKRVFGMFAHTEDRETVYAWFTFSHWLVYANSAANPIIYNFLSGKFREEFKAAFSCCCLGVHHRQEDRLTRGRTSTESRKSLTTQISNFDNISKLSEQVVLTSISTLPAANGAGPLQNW

[4] = Stability in human liver microsomes assessed as extraction ratio; type: ADME, Microsome; conditions: read-out: ERH; in short: as §1
[5] = Ex vivo receptor occupancy at OX1R in Sprague-Dawley rat brain tenia tecta using [3H]SB-674042 labelling at 10 mg/kg, po measured after 2 hrs by autoradiography; type: functional
In short: (§2)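 Rats received a single oral dose, and OX1R occupancy was measured by ex vivo binding autoradiography in brain tenia tecta sections at 0.5, 2 and 6 h after dosing. Occupancy is expressed as percent. Brain and plasma drug levels (ng/mL) were also sampled at the 0.5 h time point.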

[6] = Drug concentration in Sprague-Dawley rat plasma at 10 mg/kg, po after 0.5 hrs by LC-MS/MS analysis; type: ADME, organism-based
In short: (§3)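 Brain and plasma levels (ng/mL) sampled 0.5 h after oral dosing at 10 or 30 mg/kg, alongside the ex vivo tenia tecta occupancy study.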

[7] = Ex vivo receptor occupancy at OX1R in Sprague-Dawley rat brain tenia tecta using [3H]SB-674042 labelling at 10 mg/kg, po measured after 6 hrs by autoradiography; type: functional; in short: as §2
[8] = Ex vivo receptor occupancy at OX1R in Sprague-Dawley rat brain tenia tecta using [3H]SB-674042 labelling at 10 mg/kg, po measured after 0.5 hrs by autoradiography; type: functional; in short: as §2
[9] = Drug concentration in Sprague-Dawley rat brain at 10 mg/kg, po after 0.5 hrs by LC-MS/MS analysis; type: ADME, organism-based; conditions: read-out: Ct; in short: as §3
[10] = Protein binding in human plasma assessed as free fraction; type: ADME, cell-free
[11] = Permeability across basolateral to apical side in MDCK cells; type: ADME, cell-based, Canis lupus familiaris; conditions: dog
[12] = target: T3, PXR (NR1I2) (Homo sapiens, UniProt O75469); assay: Induction of human PXR at 10 uM relative to control; type: ADME; conditions: read-out: Activity
T3 sequence (O75469 whole entry): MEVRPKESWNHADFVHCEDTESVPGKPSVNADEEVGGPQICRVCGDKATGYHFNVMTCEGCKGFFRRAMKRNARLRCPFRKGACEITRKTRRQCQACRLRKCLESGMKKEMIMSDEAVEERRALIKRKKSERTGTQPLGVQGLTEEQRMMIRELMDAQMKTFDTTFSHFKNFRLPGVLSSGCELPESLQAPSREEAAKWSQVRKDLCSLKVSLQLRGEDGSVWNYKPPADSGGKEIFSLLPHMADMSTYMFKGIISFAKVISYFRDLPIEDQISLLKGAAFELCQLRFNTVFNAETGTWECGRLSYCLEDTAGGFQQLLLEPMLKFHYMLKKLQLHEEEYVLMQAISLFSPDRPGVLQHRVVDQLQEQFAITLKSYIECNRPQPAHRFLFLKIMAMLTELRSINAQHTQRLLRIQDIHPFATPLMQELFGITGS
In short: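 Human PXR activation as an indirect measure of CYP3A4 induction, at 10 μM, expressed as % of rifampicin control activation.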

[13] = Protein binding in rat brain assessed as free fraction; type: ADME, tissue-based
[14] = Permeability across apical to basolateral side in MDCK cells; type: ADME, cell-based, Canis lupus familiaris; conditions: dog
[15] = Protein binding in rat plasma assessed as free fraction; type: ADME, cell-free
[16] = Ex vivo receptor occupancy at OX1R in Sprague-Dawley rat brain tenia tecta using [3H]SB-674042 labelling at 30 mg/kg, po measured after 0.5 hrs by autoradiography; type: functional
In short: (§4)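 Ex vivo OX1R binding autoradiography in rat tenia tecta after a 30 mg/kg po dose; percent occupancy read at 0.5 and 2 h.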

[17] = Drug concentration in Sprague-Dawley rat brain at 30 mg/kg, po after 0.5 hrs by LC-MS/MS analysis; type: ADME, organism-based; conditions: read-out: Ct; in short: as §3
[18] = Drug concentration in Sprague-Dawley rat plasma at 30 mg/kg, po after 0.5 hrs by LC-MS/MS analysis; type: ADME, organism-based; in short: as §3
[19] = Ex vivo receptor occupancy at OX1R in Sprague-Dawley rat brain tenia tecta using [3H]SB-674042 labelling at 30 mg/kg, po measured after 2 hrs by autoradiography; type: functional; in short: as §4
[20] = species: Homo sapiens; assay: Selectivity index, ratio of Ki for human OX2R to Ki for human OX1R
[21] = Ex vivo receptor occupancy at OX1R in po dosed rat tenia tecta after 60 mins; type: functional, organism-based; conditions: 1 h

| Structure (SMILES) | Ki [1] [nM] | hepatic extraction ratio [2] | Ki [3] [nM] | hepatic extraction ratio [4] | also measured |
| --- | --- | --- | --- | --- | --- |
| O=C(c1cc(F)ccc1-c1ncccn1)N1C2CCC1C(COc1ccc(F)cn1)C2 (racemic) | 41 | 0.76 | 160 | 0.81 |  |
| Cc1ccc(-n2nccn2)c(C(=O)N2C3CCC2C(Nc2ccc(C(F)(F)F)cn2)C3)n1 (racemic) | 75 | > 0.92 |  | 0.93 |  |
| O=C(c1cccc(F)c1-c1ncccn1)N1[C@@H]2CC[C@H]1[C@H](Nc1ccc(C(F)(F)F)cn1)C2 |  | 0.82 |  | 0.75 | Activity [5]: 69%; concentration at 0.5 h [6]: 586 ng/mL; Activity [7]: 21%; Activity [8]: 70%; concentration at 0.5 h [9]: 72 ng/mL |
| O=C(c1ccccc1-c1ncccn1)N1[C@@H]2CC[C@H]1[C@H](Nc1cnc(C(F)(F)F)cn1)C2 | 19 | 0.38 | 520 | < 0.3 | fraction unbound [10]: 0.15; Papp B→A [11]: 68 ×10⁻⁶ cm/s; Activity [5]: 83%; activity at 10 µM [12]: 18%; concentration at 0.5 h [6]: 1480 ng/mL; Activity [7]: 48%; fraction unbound [13]: 0.067; Activity [8]: 77%; Papp A→B [14]: 1.1 ×10⁻⁶ cm/s; fraction unbound [15]: 0.214; concentration at 0.5 h [9]: 296 ng/mL |
| O=C(c1ccccc1-n1nccn1)N1C2CCC1C(Nc1cnc(C(F)(F)F)cn1)C2 (racemic) | 62 | 0.55 | 1250 | 0.36 |  |
| O=C(c1ccc(F)cc1-c1ncccn1)N1[C@@H]2CC[C@H]1[C@H](Nc1cnc(C(F)(F)F)cn1)C2 | 61 | 0.76 | 1700 | 0.81 | Activity [16]: 75%; concentration at 0.5 h [17]: 37 ng/mL; concentration at 0.5 h [18]: 257 ng/mL; Activity [19]: 17% |
| O=C(c1ccccc1-c1cccs1)N1C2CCC1C(COc1ccc(F)cn1)C2 (racemic) |  | > 0.92 | 13 | > 0.95 |  |
| O=C(c1c(F)cccc1-c1ncccn1)N1[C@@H]2CC[C@H]1[C@H](Nc1cnc(C(F)(F)F)cn1)C2 |  |  | 560 |  | Activity [5]: 43%; concentration at 0.5 h [6]: 1600 ng/mL; Activity [7]: 29%; Activity [8]: 51%; concentration at 0.5 h [9]: 654 ng/mL |
| O=C(c1cccc(F)c1-c1ncccn1)N1C2CCC1C(Oc1ccc(C(F)(F)F)cn1)C2 (racemic) | 130 |  | > 10000 |  |  |
| O=C(c1cc(F)ccc1-c1ncccn1)N1[C@@H]2CC[C@H]1[C@H](Nc1cnc(C(F)(F)F)cn1)C2 | 65 |  | 730 |  |  |
| O=C(c1ccccc1-n1nccn1)N1C2CCC1C(Nc1ncc(C(F)(F)F)cn1)C2 (racemic) | 180 |  |  |  |  |
| O=C(c1ccccc1-n1nccn1)N1C2CCC1C(Nc1ccc(Cl)cn1)C2 (racemic) | 96 | > 0.92 | 2130 | 0.88 | Ratio Ki [20]: 20 |
| O=C(c1cc(F)ccc1-n1nccn1)N1C2CCC1C(COc1ccc(F)cn1)C2 (racemic) | 59 | 0.8 | 200 | 0.81 |  |
| Cc1ccc(-n2nccn2)c(C(=O)N2[C@@H]3CC[C@H]2[C@H](COc2ccc(F)cn2)C3)n1 |  |  |  |  | Activity [16]: 50%; concentration at 0.5 h [17]: 313 ng/mL; concentration at 0.5 h [18]: 930 ng/mL; Activity [19]: 30% |
| O=C(c1nccc2[nH]cnc12)N1CCC(F)(F)[C@@H](Oc2ccc3ccccc3n2)C1 | 5.2 |  |  |  |  |
| O=C(c1cccc(F)c1-c1ncccn1)N1C2CCC1C(Oc1cnc(C(F)(F)F)cn1)C2 (racemic) | 100 |  | 5500 |  |  |
| Cc1ccc(-n2nccn2)c(C(=O)N2C3CCC2C(COc2ccc(F)cn2)C3)c1 (racemic) |  |  | 72 |  | Activity [16]: 49%; concentration at 0.5 h [17]: 16 ng/mL; concentration at 0.5 h [18]: 55 ng/mL; Activity [19]: 43% |
| Cc1ccc(-n2nccn2)c(C(=O)N2[C@@H]3CC[C@H]2[C@H](COc2ccccn2)C3)n1 |  |  |  |  | Activity [16]: 50%; concentration at 0.5 h [17]: 8 ng/mL; concentration at 0.5 h [18]: 118 ng/mL; Activity [19]: 20% |
| O=C(c1cccn2ccnc12)N1CCC(F)(F)[C@@H](Oc2ccc3ccccc3n2)C1 | 1.8 |  | 1010 |  |  |
| O=C(c1cccc(F)c1-c1ncccn1)N1[C@@H]2CC[C@H]1[C@H](Nc1ncc(C(F)(F)F)cc1F)C2 | 15 | 0.8 | 1100 | 0.49 | fraction unbound [10]: 0.056; Papp B→A [11]: 71.3 ×10⁻⁶ cm/s; Activity [5]: 70%; activity at 10 µM [12]: 39%; concentration at 0.5 h [6]: 837 ng/mL; EC50 [21]: 0.25 µg/mL (≈ 0.526 µM); ED50 ([21]; po, time 60 min): 4.8 mg/kg; Activity [7]: 46%; fraction unbound [13]: 0.027; Activity [8]: 81%; Papp A→B [14]: 7.7 ×10⁻⁶ cm/s; fraction unbound [15]: 0.064; concentration at 0.5 h [9]: 539 ng/mL |
| O=C(c1ccccc1-n1nccn1)N1[C@@H]2CC[C@H]1[C@H](Nc1cnc(C(F)(F)F)cn1)C2 | 30 | 0.31 | 770 | < 0.3 |  |
| O=C(c1ccccc1-n1nccn1)N1C2CCC1C(Oc1ccc(C(F)(F)F)cn1)C2 (racemic) | 130 |  | 2700 |  |  |
| Cc1ccc(-n2nccn2)c(C(=O)N2C3CCC2C(COc2ccc(C(F)(F)F)cn2)C3)n1 (racemic) | 500 |  | 420 |  |  |
| Cc1ccc(-c2ncccn2)c(C(=O)N2[C@@H]3CC[C@H]2[C@H](COc2ccccn2)C3)n1 | 19 | 0.82 | 230 | 0.61 |  |
| O=C(c1ccccc1-n1nccn1)N1C2CCC1C(Nc1ccc(C(F)(F)F)cn1)C2 (racemic) | 52 | 0.87 | 1400 | 0.69 |  |
| O=C(c1cccc(F)c1-c1ncccn1)N1[C@@H]2CC[C@H]1[C@H](Nc1ncc(C(F)(F)F)cc1Cl)C2 | 14 | 0.83 | 540 | 0.61 |  |
| COc1ccc(C[C@H]2c3cc(OC)c(OC)cc3CCN2[C@@H](C(=O)NC(C)C)c2ccccc2)cc1OC | 6 |  |  |  |  |
| Cc1ccc(-c2ncccn2)c(C(=O)N2C3CCC2C(COc2ccc(F)cn2)C3)c1 (racemic) | 8.7 | 0.89 | 40 | 0.91 |  |
